# Experimental data reported in ChEMBL document CHEMBL1932946, “Design, synthesis and anticonvulsant evaluation of novel N-(4-substituted phenyl)-2-[4-(substituted) benzylidene]-hydrazinecarbothio amides” (Eur J Med Chem, 2012).
# Activity calls are given as the source filed them. No cut-off for these calls is given here.
# Experiments:
# [1] = tested on: Mus musculus; assay: Neurotoxicity in albino CF-1 mouse assessed as minimum motor impairment at 300 mg/kg, ip after 0.5 hrs by rotarod test; format: toxicity, organism-based; design: dose 300 mg/kg, route intraperitoneal; conditions: in vivo
# Summary of the method: (§1)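 Minimal motor impairment assessed in male CF-1 albino mice (18–25 g) at 0.5 and 4 h after i.p. doses of 30, 100 and 300 mg/kg, given in 0.5% methyl cellulose. Minimum dose toxic in half or more of mice recorded.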
# [2] = tested on: Mus musculus; assay: Neurotoxicity in albino CF-1 mouse assessed as minimum motor impairment at 300 mg/kg, ip after 4 hrs by rotarod test; format: toxicity, organism-based; design: dose 300 mg/kg, route intraperitoneal; conditions: in vivo; summary of the method: as §1
# [3] = Octanol-phosphate buffer partition coefficient, log P of the compound at 5 mg after 24 hrs by UV spectroscopic analysis; format: physicochemical
# Summary of the method: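 5 mg compound added to 10 mL octanol plus 10 mL phosphate buffer in a stoppered tube. Mixture shaken mechanically 24 h at room temperature, then left 6 h in a separating funnel to equilibrate.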
# [4] = tested on: Mus musculus; assay: Anticonvulsant activity in albino CF-1 mouse assessed as protection against 6 Hz psychomotor seizure at 100 mg/kg, ip after 0.25 hrs by minimal clonic seizure test; format: functional
# Summary of the method: (§2)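 Male CF-1 albino mice (18–25 g) given compound i.p., suspended in 0.5% methyl cellulose, 100 mg/kg in screen. Four mice per time point challenged at 0.25, 0.5, 1.0, 2.0 and 4.0 h via corneal electrodes (32 mA, 3 s, 6 Hz). Protection = absence of psychomotor seizure (minimal clonic phase, automatistic behaviours). Scored as animals protected/tested.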
# [5] = tested on: Mus musculus; assay: Anticonvulsant activity in albino CF-1 mouse assessed as protection against 6 Hz psychomotor seizure at 100 mg/kg, ip after 0.5 hrs by minimal clonic seizure test; format: functional; summary of the method: as §2
# [6] = tested on: Mus musculus; assay: Anticonvulsant activity in albino CF-1 mouse assessed as protection against 6 Hz psychomotor seizure at 100 mg/kg, ip after 1 hr by minimal clonic seizure test; format: functional; summary of the method: as §2
# [7] = tested on: Mus musculus; assay: Anticonvulsant activity in albino CF-1 mouse assessed as protection against 6 Hz psychomotor seizure at 100 mg/kg, ip after 2 hrs by minimal clonic seizure test; format: functional; summary of the method: as §2
# [8] = tested on: Mus musculus; assay: Anticonvulsant activity in albino CF-1 mouse assessed as protection against 6 Hz psychomotor seizure at 100 mg/kg, ip after 4 hrs by minimal clonic seizure test; format: functional, organism-based; design: dose 100 mg/kg; summary of the method: as §2
# [9] = Neuroprotective activity in hippocampal slice assessed as protection against kainic acid-induced cell death using propidium iodide staining; format: functional, tissue-based; conditions: Hippocampus
# Summary of the method: (§3)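 Qualitative primary screen on organotypic hippocampal slice cultures. Cell death induced by NMDA or kainic acid, with or without test compound. Propidium iodide present in all wells; PI fluorescence intensity taken as proportional to cell death.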
# [10] = Neuroprotective activity in hippocampal slice assessed as protection against NMDA-induced cell death using propidium iodide staining; format: functional, tissue-based; conditions: Hippocampus; summary of the method: as §3
logP at 24 h [3],SMILES,Activity [1],Activity [2],Activity [4],Activity [5],Activity [6],Activity [7],Activity [8],Activity ([4]; route intraperitoneal) [%],Activity ([5]; route intraperitoneal) [%],Activity [9],Activity [10],Activity ([6]; route intraperitoneal) [%],Activity ([7]; route intraperitoneal) [%]
6.2,S=C(N/N=C/c1ccc(Oc2ccc(Cl)cc2)cc1)Nc1ccc(Cl)cc1,Non-toxic,Non-toxic,–,–,–,–,–,–,–,–,–,–,–
6.03,Cc1cc(Oc2ccc(/C=N/NC(=S)Nc3ccccc3)cc2)ccc1Cl,Non-toxic,Non-toxic,inactive,Active,inactive,inactive,inactive,–,–,–,–,–,–
6.37,S=C(N/N=C/c1ccc(Oc2ccc(Br)cc2)cc1)Nc1ccc(Cl)cc1,Non-toxic,Non-toxic,–,–,–,–,–,–,–,–,–,–,–
5.64,S=C(N/N=C/c1ccc(Oc2ccccc2)cc1)Nc1ccc(Cl)cc1,Non-toxic,Non-toxic,–,–,–,–,–,–,–,–,–,–,–
4.95,O=[N+]([O-])c1ccc(Oc2ccc(/C=N/NC(=S)Nc3ccccc3)cc2)cc1,Non-toxic,Non-toxic,–,–,–,–,–,–,–,–,–,–,–
5.19,Fc1ccc(NC(=S)N/N=C/c2ccc(Oc3ccc(F)cc3)cc2)cc1,Non-toxic,Non-toxic,–,Active,inactive,Active,inactive,50,–,–,–,–,–
5.54,S=C(N/N=C/c1ccc(Oc2ccc3c(c2)OCO3)cc1)Nc1ccc(Cl)cc1,Non-toxic,Non-toxic,–,–,–,–,–,–,–,–,–,–,–
5.52,O=[N+]([O-])c1ccc(Oc2ccc(/C=N/NC(=S)Nc3ccc(Cl)cc3)cc2)cc1,Non-toxic,Non-toxic,–,–,–,–,–,–,–,–,–,–,–
6.07,Cc1cc(Oc2ccc(/C=N/NC(=S)Nc3ccc(F)cc3)cc2)ccc1Cl,Non-toxic,Non-toxic,inactive,Active,Active,inactive,inactive,–,–,–,–,–,–
5.84,Fc1ccc(Oc2ccc(/C=N/NC(=S)Nc3ccc(Cl)cc3)cc2)cc1,Non-toxic,Non-toxic,Active,Active,inactive,Active,Active,–,–,–,–,–,–
5.88,Fc1ccc(NC(=S)N/N=C/c2ccc(Oc3ccc(Br)cc3)cc2)cc1,Non-toxic,Non-toxic,inactive,Active,inactive,inactive,inactive,–,–,–,–,–,–
6.07,S=C(N/N=C/c1ccc(Oc2ccc3ccccc3c2)cc1)Nc1ccccc1,Non-toxic,Non-toxic,–,–,–,–,–,–,–,–,–,–,–
6.96,S=C(N/N=C/c1ccc(Oc2ccc3ccccc3c2)cc1)Nc1ccc(Cl)cc1,Non-toxic,Non-toxic,–,–,–,–,–,–,–,–,–,–,–
5.48,Cc1ccc(Oc2ccc(/C=N/NC(=S)Nc3ccc(F)cc3)cc2)cc1,Non-toxic,Non-toxic,Active,–,inactive,inactive,inactive,–,50,–,–,–,–
6.2,Fc1ccc(NC(=S)N/N=C/c2ccc(Oc3ccc4ccccc4c3)cc2)cc1,Non-toxic,Non-toxic,inactive,inactive,inactive,Active,Active,–,–,–,–,–,–
5.39,Cc1ccc(Oc2ccc(/C=N/NC(=S)Nc3ccccc3)cc2)cc1,Non-toxic,Non-toxic,–,–,–,–,–,–,–,–,–,–,–
6.24,S=C(N/N=C/c1ccc(Oc2ccc(Cl)cc2)cc1)Nc1ccc(Br)cc1,Non-toxic,Non-toxic,–,–,–,–,–,–,–,–,–,–,–

logP at 24 h [3],SMILES,Activity [1],Activity [2],Activity [4],Activity [5],Activity [6],Activity [7],Activity [8],Activity ([4]; route intraperitoneal) [%],Activity ([5]; route intraperitoneal) [%],Activity [9],Activity [10],Activity ([6]; route intraperitoneal) [%],Activity ([7]; route intraperitoneal) [%]
6.38,S=C(N/N=C/c1ccc(Oc2ccccc2)cc1)Nc1ccc(Br)cc1,Non-toxic,Non-toxic,inactive,Active,inactive,inactive,inactive,–,–,inactive,inactive,–,–
5.09,Fc1ccc(Oc2ccc(/C=N/NC(=S)Nc3ccccc3)cc2)cc1,Non-toxic,Non-toxic,inactive,inactive,Active,inactive,inactive,–,–,–,–,–,–
4.8,S=C(N/N=C/c1ccc(Oc2ccc3c(c2)OCO3)cc1)Nc1ccccc1,Non-toxic,Non-toxic,–,–,–,–,–,–,–,–,–,–,–
5.62,S=C(N/N=C/c1ccc(Oc2ccc(Br)cc2)cc1)Nc1ccccc1,Non-toxic,Non-toxic,inactive,Active,Active,Active,inactive,–,–,–,–,–,–
5.97,Cc1ccc(Oc2ccc(/C=N/NC(=S)Nc3ccc(Cl)cc3)cc2)cc1,Non-toxic,Non-toxic,–,–,–,–,–,–,–,–,–,–,–
5.52,S=C(N/N=C/c1ccc(Oc2ccc(Cl)cc2)cc1)Nc1ccccc1,Non-toxic,Non-toxic,–,–,–,–,–,–,–,–,–,–,–
6.93,S=C(N/N=C/c1ccc(Oc2ccc3ccccc3c2)cc1)Nc1ccc(Br)cc1,Non-toxic,Non-toxic,–,–,–,–,–,–,–,–,–,–,–
5.09,Fc1ccc(NC(=S)N/N=C/c2ccc(Oc3ccccc3)cc2)cc1,Non-toxic,Non-toxic,Active,Active,inactive,inactive,inactive,–,–,–,–,–,–
4.89,O=[N+]([O-])c1ccc(Oc2ccc(/C=N/NC(=S)Nc3ccc(F)cc3)cc2)cc1,Non-toxic,Non-toxic,inactive,–,Active,inactive,inactive,–,50,–,–,–,–
5.82,Fc1ccc(Oc2ccc(/C=N/NC(=S)Nc3ccc(Br)cc3)cc2)cc1,Non-toxic,Non-toxic,inactive,Active,Active,Active,inactive,–,–,–,–,–,–
5.52,S=C(N/N=C/c1ccc(Oc2ccc3c(c2)OCO3)cc1)Nc1ccc(Br)cc1,Non-toxic,Non-toxic,–,–,–,–,–,–,–,–,–,–,–
4.9,S=C(N/N=C/c1ccc(Oc2ccccc2)cc1)Nc1ccccc1,Non-toxic,Non-toxic,–,–,–,–,–,–,–,–,–,–,–
6.59,Cc1cc(Oc2ccc(/C=N/NC(=S)Nc3ccc(Cl)cc3)cc2)ccc1Cl,Non-toxic,Non-toxic,inactive,Active,–,–,inactive,–,–,–,–,50,50
6.17,Cc1ccc(Oc2ccc(/C=N/NC(=S)Nc3ccc(Br)cc3)cc2)cc1,Non-toxic,Non-toxic,inactive,Active,Active,inactive,inactive,–,–,–,–,–,–
4.99,Fc1ccc(NC(=S)N/N=C/c2ccc(Oc3ccc4c(c3)OCO4)cc2)cc1,Non-toxic,Non-toxic,–,–,–,–,–,–,–,–,–,–,–
5.68,O=[N+]([O-])c1ccc(Oc2ccc(/C=N/NC(=S)Nc3ccc(Br)cc3)cc2)cc1,Non-toxic,Non-toxic,–,–,–,–,–,–,–,–,–,–,–
